Compound activity as filed in PubChem.
An excerpt weighted towards active compounds, which were near 2.9% of everything screened.
PGC1a acetyl inh: modulators of PGC1a acetylation; U2OS PGC1a acetylation, AlphaScreen anti-acetyl-lysine; with virally co-expressed GCN5 acetyltransferase; inhibition, % at 15.6 µM; hit rate 0.17% among 350,000; AID 651687;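 active means every replicate shows inhibition of at least 40%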
FGF22 binding-1: binders of recombinant human FGF22 by thermal shift; SYPRO orange fluorescence; percent of sucrose octasulfate shift, DMSO zero; activity (Tm shift, normalised), % at 9.99 µM; hit rate 1.5% among 340,000; AID 651658;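 active means mean Tm shift, scaled 0 neutral to 100 positive control, at about 1.3% or above, every replicate too, limit read from the data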
Target sequence (Q9HCT0 whole entry, looked up): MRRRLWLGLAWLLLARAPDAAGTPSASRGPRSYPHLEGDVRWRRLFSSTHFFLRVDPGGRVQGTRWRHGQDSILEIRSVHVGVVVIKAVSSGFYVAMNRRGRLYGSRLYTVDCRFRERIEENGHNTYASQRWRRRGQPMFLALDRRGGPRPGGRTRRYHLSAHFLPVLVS
Cneo AK release: causes C. neoformans cell lysis; adenylate kinase release luminescence, 4 h; normalised: neutral wells 0, clomiphene wells 100; lysis activity, % at 15 µM; AID 651654; hit rate 0.2% among 360,000;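 active means mean lysis activity across replicates of at least 80%, whatever share of replicates individually reach that level; inactive means mean lysis activity below 80%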
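Test system: log-phase Cryptococcus neoformans yeast cells. Input: 5 × 10^6 yeast cells/mL. Medium: fresh YPD growth medium. Doses: single dose. Incubation: static 4 h at 37 °C with compound, 1 h detection. Measured by: luminescent adenylate kinase detection reagent. Read-out: signal increase indicating cell lysis. Benchmarks: Clomiphene.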
PglD inh: PglD (C. jejuni) enzyme inhibition; purified PglD enzyme, DTNB colorimetric CoA detection; inhibition, % at 12.5 µM; hit rate 0.098% among 360,000; in the data active means inhibition above about 16%, passing the limit was not always enough
Vif imaging: HIV Vif inhibition; hit rate 0.35% among 340,000; inhibition, % at 7.49 µM; AID 602346; HEK293T cells, Vif self-association by quenched fluorescence, imaging, 24 h; in the data active means inhibition above about 50%, passing the limit was not always enough
Ecoli rRNA inh: selective bacterial rRNA inhibition in E. coli | E. coli WT GFP vs humanized-ribosome RFP mutants, fluorescence, 24 h; hits give low values; DMSO median 0, no signal -100 | GFP signal change (wild-type ribosome), % (concentration not given with the values) | hit rate 1.6% among 350,000;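 active means significant combined selectivity score with lowered wild-type GFP, culture density cut under 30%, mutant RFP and density less affected; inactive means any of these conditions unmet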
FGF22 binding-2: binders of human FGF22 by thermal shift. AID 720646. hit rate 2% among 1,000. shares compounds with FGF22 binding-1. recombinant FGF22 thermal shift, SYPRO orange fluorescence. thermal shift activity, °C (ΔTm) at 38 µM;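 active means fitted rise in melting shift crosses a set limit at or below the top valid dose tested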
SYPRO no-protein: compound-only SYPRO artifact for FGF22 binders. shares compounds with FGF22 binding-1. compound-only SYPRO orange thermal shift counter-screen, no protein. AC50, µM (highest dose often 38 µM). hit rate 2% among 1,000. AID 743019;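 active means rising signal whose fitted curve reaches the 0.54 level within the top valid dose, showing a melting point, actives reach about 13 µM in these data; inactive means the rest, including activity in the opposite direction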; further: value is where the raw curve crosses a fixed level and not half-maximal
Large screens that a line does not name were inactive (follow-up assays come after a bar, where shown).

Cc1ccc(C(=O)Nc2nc(=O)n(C(=O)C3CC3)s2)cc1	FGF22 binding-1 1.3 (no result: Cneo AK release, PglD inh) | FGF22 binding-2 inactive | SYPRO no-protein inactive
C/C=C/c1ccc2c(c1)O[C@H](CN(C)C(=O)Nc1cc(F)ccc1F)[C@H](C)CN([C@H](C)CO)S2(=O)=O	FGF22 binding-1 1.2 (no result: Vif imaging) | FGF22 binding-2 inactive | SYPRO no-protein inactive
CN1C[C@@H](O)COC[C@H]2O[C@H](CC(=O)N3CCN(c4ccccc4)CC3)CC[C@@H]21	none (no result: Vif imaging)
CCN(CC)S(=O)(=O)c1ccc(N/N=C(\C)c2ccc(OC)cc2O)nc1	FGF22 binding-1 1.4 (no result: Cneo AK release, PglD inh) | FGF22 binding-2 inactive | SYPRO no-protein inactive
COc1ccc2c3c(n(C)c2c1)[C@@H](CO)N(CC1CCCC1)CC31CCN(C(=O)Nc2ccccc2)CC1	none (no result: Cneo AK release, PglD inh, Vif imaging)
C/C=C/c1ccc2c(c1)O[C@@H](CN(C)C(=O)Nc1cccc(F)c1)[C@@H](C)CN([C@@H](C)CO)S2(=O)=O	FGF22 binding-1 1.5 (no result: Vif imaging) | FGF22 binding-2 inactive | SYPRO no-protein inactive
CCN1CCN(CC(=O)Nc2ccc(OC(F)(F)F)cc2)CC1	none (no result: PGC1a acetyl inh)
O=C(CSc1nnc(COc2ccc(Cl)cc2)o1)N1CCCC1	none
CCC1CCC2(CC1)NC(=O)N(CC(=O)NCc1ccc(Cl)cc1)C2=O (stereo not given)	none
CCNC(=O)C[C@H]1CC[C@@H]2[C@H](COc3ccc(NC(=O)c4ccccc4)cc3C(=O)N2C)O1	none (no result: Vif imaging)
COc1ccc(OCCSc2nc3ccccc3n2CC(=O)O)cc1	none (no result: FGF22 binding-1, Vif imaging, Ecoli rRNA inh)
COc1ccc2c(/C=N/NS(=O)(=O)c3ccc(C)cc3)c[nH]c2c1	FGF22 binding-1 2.7 | FGF22 binding-2 inactive | SYPRO no-protein inactive
COc1cc(/C=N/NC(=O)c2[nH]nc3c2CCc2ccccc2-3)ccc1O	FGF22 binding-1 1.7, Ecoli rRNA inh -20 | FGF22 binding-2 inactive | SYPRO no-protein inactive
Nc1ncnc2c1ncn2[C@@H]1O[C@H](COP(=O)(O)OP(=O)(O)OP(=O)(O)O)[C@@H](O)[C@H]1O	none
CCCNC(=O)N1CC2(CCN(C(=O)Nc3cccc(F)c3)CC2)c2c(n(C)c3cc(OC)ccc23)[C@H]1CO	none (no result: PGC1a acetyl inh, FGF22 binding-1, Cneo AK release, PglD inh, Vif imaging)
Cc1ccc2oc(C(=O)NCc3ccc(S(N)(=O)=O)cc3)cc(=O)c2c1	none
Nc1nonc1N/N=C\c1ccccc1	FGF22 binding-1 2.0 (no result: Ecoli rRNA inh) | FGF22 binding-2 inactive | SYPRO no-protein inactive
CCCN(CCC)CC(C)(C)NS(=O)(=O)c1ccc(Cl)cc1	FGF22 binding-1 1.4 | FGF22 binding-2 inactive | SYPRO no-protein inactive
CCC1CCCCN1C(=O)CCNC(=O)Cn1cnc2ccccc2c1=O (stereo not given)	FGF22 binding-1 1.4 | FGF22 binding-2 inactive | SYPRO no-protein inactive
COc1ccc(-c2c[n+]3c(n2-c2ccccc2)SCC3)cc1	none
C[C@@H]1CCCCO[C@H](CN(C)S(=O)(=O)c2cccs2)[C@H](C)CN([C@@H](C)CO)C(=O)c2cc(NC(=O)CCCN(C)C)ccc2O1	none (no result: Vif imaging)
C[C@@H]1CCCCO[C@H](CN(C)C(=O)Nc2ccccc2)[C@@H](C)CN([C@@H](C)CO)C(=O)c2cc(NC(=O)c3ccncc3)ccc2O1	none (no result: FGF22 binding-1, Vif imaging)
Nc1n[nH]c(=S)n1/N=C1/C(=O)Nc2ccccc21	FGF22 binding-1 1.8 (no result: Cneo AK release, PglD inh, Vif imaging) | FGF22 binding-2 inactive | SYPRO no-protein inactive
COc1ccc(CCNS(=O)(=O)CCNC(=O)c2ccc3c(c2)OCO3)cc1	FGF22 binding-1 11 (no result: PGC1a acetyl inh) | FGF22 binding-2 inactive | SYPRO no-protein inactive
CCNC(=O)C[C@H]1CC[C@H]2[C@H](COc3ccc(NC(=O)Nc4ccccc4OC)cc3C(=O)N2C)O1	none (no result: Vif imaging)
O=C(Nc1nc(=O)n(C(=O)C2CC2)s1)c1ccccc1	FGF22 binding-1 2.2 | FGF22 binding-2 inactive | SYPRO no-protein inactive
